Active and inactive are the calls of the source. The rule behind the calls is not given here.
Assays:
MCF7 [1] = assay: Cytotoxicity against human MCF7 cells at 10^-6 M after 72 hrs by MTS assay; type: functional; details: MCF7, 72 h, read-out: GI
[2] = Antiproliferative activity against human MDA231 cells after 72 hrs by MTS assay; type: functional, cell-based; details: MDA-MB-231, 72 h
Outline: (§1)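 Cell lines grown in RPMI with 10% fetal calf serum plus penicillin, streptomycin and fungizone under 5% CO2. Compounds in DMSO (1% final; controls got DMSO alone) were added 24 h after plating. After 72 h exposure, MTS was added for 3 h at 37 °C and A490 read. Inhibition = (1 − OD treated/OD control)×100, in triplicate. IC50s came from separate duplicate dose-response experiments.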

[3] = Cytotoxicity against human MDA231 cells at 10^-5 M after 72 hrs by MTS assay; type: functional; details: MDA-MB-231, 72 h, read-out: GI
Outline: (§2)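 Preliminary screen at 10^-5 and 10^-6 M. Cells were grown in RPMI with 10% fetal calf serum plus penicillin, streptomycin and fungizone under 5% CO₂, plated in 96-well plates, and dosed 24 h later from DMSO stocks (1% DMSO final, same in controls). After 72 h, MTS was added for 3 h at 37 °C and absorbance read at 490 nm. Inhibition was calculated as (1 − OD treated/OD control) × 100, in triplicate.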

A549 [4] = assay: Cytotoxicity against human A549 cells at 10^-5 M after 72 hrs by MTS assay; type: functional; details: A549, 72 h, read-out: GI
Outline: (§3)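 Cells grown in RPMI with 10% fetal calf serum, penicillin, streptomycin and fungizone under 5% CO₂. Plated in 96-well plates and dosed 24 h later with compound in DMSO (1% final DMSO; controls got DMSO alone). After 72 h, MTS was added for 3 h at 37 °C and A490 read. Inhibition = (1 − OD treated/OD control) × 100, in triplicate.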

HCT-15 [5] = assay: Antiproliferative activity against human HCT15 cells after 72 hrs by MTS assay; type: functional, cell-based; details: HCT-15, 72 h; outline: as §1
MIA PaCa-2 [6] = assay: Cytotoxicity against human MIAPaCa2 cells at 10^-5 M after 72 hrs by MTS assay; type: functional; details: MIA PaCa-2, 72 h, read-out: GI
SF-268 [7] = assay: Cytotoxicity against human SF268 cells at 10^-5 M after 72 hrs by MTS assay; type: functional; details: SF-268, 72 h, read-out: GI; outline: as §2
SK-OV-3 [8] = assay: Cytotoxicity against human SKOV3 cells at 10^-5 M after 72 hrs by MTS assay; type: functional; details: SK-OV-3, 72 h, read-out: GI; outline: as §2
PC-3 [9] = assay: Cytotoxicity against human PC3 cells at 10^-5 M after 72 hrs by MTS assay; type: functional; details: PC-3, 72 h, read-out: GI; outline: as §2
HCT-116 [10] = assay: Cytotoxicity against human HCT116 cells at 10^-5 M after 72 hrs by MTS assay; type: functional; details: HCT-116, 72 h, read-out: GI; outline: as §3
HT-29 [11] = assay: Cytotoxicity against human HT-29 cells at 10^-5 M after 72 hrs by MTS assay; type: functional; details: HT-29, 72 h, read-out: GI; outline: as §3
MCF7 [12] = assay: Cytotoxicity against human MCF7 cells at 10^-5 M after 72 hrs by MTS assay; type: functional; details: MCF7, 72 h, read-out: GI
HL-60 [13] = assay: Cytotoxicity against human HL60 cells at 10^-6 M after 72 hrs by MTS assay; type: functional; details: HL-60, 72 h, read-out: GI; outline: as §3
K562 [14] = assay: Cytotoxicity against human K562 cells at 10^-6 M after 72 hrs by MTS assay; type: functional; details: K562, 72 h, read-out: GI; outline: as §3
[15] = Cytotoxicity against human HL60R cells at 10^-5 M after 72 hrs by MTS assay; type: functional, HL-60; details: read-out: GI; outline: as §3
MIA PaCa-2 [16] = assay: Cytotoxicity against human MIAPaCa2 cells at 10^-6 M after 72 hrs by MTS assay; type: functional; details: MIA PaCa-2, 72 h, read-out: GI
SK-OV-3 [17] = assay: Antiproliferative activity against human SKOV3 cells after 72 hrs by MTS assay; type: functional, cell-based; details: SK-OV-3, 72 h; outline: as §1
SF-268 [18] = assay: Cytotoxicity against human SF268 cells at 10^-6 M after 72 hrs by MTS assay; type: functional; details: SF-268, 72 h, read-out: GI; outline: as §2
HCT-116 [19] = assay: Cytotoxicity against human HCT116 cells at 10^-6 M after 72 hrs by MTS assay; type: functional; details: HCT-116, 72 h, read-out: GI; outline: as §3
K562 [20] = assay: Antiproliferative activity against human K562 cells after 72 hrs by MTS assay; type: functional, cell-based; details: K562, 72 h; outline: as §1
[21] = Cytotoxicity against human HL60R cells at 10^-6 M after 72 hrs by MTS assay; type: functional; details: read-out: GI; outline: as §3
A549 [22] = assay: Cytotoxicity against human A549 cells at 10^-6 M after 72 hrs by MTS assay; type: functional; details: A549, 72 h, read-out: GI; outline: as §3
K562 [23] = assay: Cytotoxicity against human K562 cells at 10^-5 M after 72 hrs by MTS assay; type: functional; details: K562, 72 h, read-out: GI; outline: as §3
HT-29 [24] = assay: Cytotoxicity against human HT-29 cells at 10^-6 M after 72 hrs by MTS assay; type: functional; details: HT-29, 72 h, read-out: GI; outline: as §3
SF-268 [25] = assay: Antiproliferative activity against human SF268 cells after 72 hrs by MTS assay; type: functional, cell-based; details: SF-268, 72 h; outline: as §1
PC-3 [26] = assay: Antiproliferative activity against human PC3 cells after 72 hrs by MTS assay; type: functional, cell-based; details: PC-3, 72 h; outline: as §1
[27] = Cytotoxicity against human MDA231 cells at 10^-6 M after 72 hrs by MTS assay; type: functional; details: MDA-MB-231, 72 h, read-out: GI; outline: as §2
[28] = Antiproliferative activity against human HL60R cells after 72 hrs by MTS assay; type: functional, cell-based
HL-60 [29] = assay: Cytotoxicity against human HL60 cells at 10^-5 M after 72 hrs by MTS assay; type: functional; details: HL-60, 72 h, read-out: GI; outline: as §3
HL-60 [30] = assay: Antiproliferative activity against human HL60 cells after 72 hrs by MTS assay; type: functional, cell-based; details: HL-60, 72 h; outline: as §1
OVCAR-8 [31] = assay: Antiproliferative activity against human OVCAR8 cells after 72 hrs by MTS assay; type: functional, cell-based; details: OVCAR-8, 72 h; outline: as §1
OVCAR-8 [32] = assay: Cytotoxicity against human OVCAR8 cells at 10^-5 M after 72 hrs by MTS assay; type: functional; details: OVCAR-8, 72 h, read-out: GI; outline: as §2
PC-3 [33] = assay: Cytotoxicity against human PC3 cells at 10^-6 M after 72 hrs by MTS assay; type: functional; details: PC-3, 72 h, read-out: GI; outline: as §2
HCT-15 [34] = assay: Cytotoxicity against human HCT15 cells at 10^-6 M after 72 hrs by MTS assay; type: functional; details: HCT-15, 72 h, read-out: GI; outline: as §3
OVCAR-8 [35] = assay: Cytotoxicity against human OVCAR8 cells at 10^-6 M after 72 hrs by MTS assay; type: functional; details: OVCAR-8, 72 h, read-out: GI; outline: as §2
SK-OV-3 [36] = assay: Cytotoxicity against human SKOV3 cells at 10^-6 M after 72 hrs by MTS assay; type: functional; details: SK-OV-3, 72 h, read-out: GI; outline: as §2
HCT-15 [37] = assay: Cytotoxicity against human HCT15 cells at 10^-5 M after 72 hrs by MTS assay; type: functional; details: HCT-15, 72 h, read-out: GI; outline: as §3
Ovis aries [38] = species on record: Ovis aries; assay: Inhibition of sheep brain tubulin polymerization at 10 uM
Outline: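 Microtubule protein from sheep brain, purified by two assembly/disassembly cycles (37 °C/0 °C), in 100 mM MES pH 6.6, 1 mM EGTA, 0.5 mM MgCl₂. Compounds in DMSO were tested at a single concentration, with incubation at 37 °C for 10 min and then 0 °C for 5 min before measuring assembly rate, following a modified Guénard protocol.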

Ovis aries [39] = species on record: Ovis aries; assay: Inhibition of sheep brain tubulin polymerization at 17 uM

Compound	inhibition of growth at 1 µM (MCF7 [1]) [%]	inhibition of growth at 10 µM [3] [%]	inhibition of growth at 10 µM (A549 [4]) [%]	inhibition of growth at 10 µM (MIA PaCa-2 [6]) [%]	inhibition of growth at 10 µM (SF-268 [7]) [%]	inhibition of growth at 10 µM (SK-OV-3 [8]) [%]	inhibition of growth at 10 µM (PC-3 [9]) [%]	inhibition of growth at 10 µM (HCT-116 [10]) [%]	inhibition of growth at 10 µM (HT-29 [11]) [%]	inhibition of growth at 10 µM (MCF7 [12]) [%]	inhibition of growth at 1 µM (HL-60 [13]) [%]	inhibition of growth at 1 µM (K562 [14]) [%]	inhibition of growth at 10 µM [15] [%]	inhibition of growth at 1 µM (MIA PaCa-2 [16]) [%]	inhibition of growth at 1 µM (SF-268 [18]) [%]	inhibition of growth at 1 µM (HCT-116 [19]) [%]	inhibition of growth at 1 µM [21] [%]	inhibition of growth at 1 µM (A549 [22]) [%]	inhibition of growth at 10 µM (K562 [23]) [%]	inhibition of growth at 1 µM (HT-29 [24]) [%]	further results
COc1ccc(/C(=C2\O[C@@H]([C@H](O)CO)[C@H]3OC(C)(C)O[C@@H]23)c2cc(OC)c(OC)c(OC)c2)cc1O	0	69	58	58	73	81	77	58	8	43	10	15	95	5	16	1	12	0	90	6	IC50 [2]: 610 nM; IC50 (HCT-15 [5]): 630 nM; IC50 (SK-OV-3 [17]): 6510 nM; IC50 (K562 [20]): 450 nM; IC50 (SF-268 [25]): 1100 nM; IC50 (PC-3 [26]): 690 nM; inhibition of growth at 1 µM [27]: 0%; IC50 [28]: 1490 nM; inhibition of growth at 10 µM (HL-60 [29]): 79%; IC50 (HL-60 [30]): 820 nM; IC50 (OVCAR-8 [31]): 2970 nM; inhibition of growth at 10 µM (OVCAR-8 [32]): 95%; inhibition of growth at 1 µM (PC-3 [33]): 0%; inhibition of growth at 1 µM (HCT-15 [34]): 11%; inhibition of growth at 1 µM (OVCAR-8 [35]): 1%; inhibition of growth at 1 µM (SK-OV-3 [36]): 6%; inhibition of growth at 10 µM (HCT-15 [37]): 82%
COc1ccc(C(=C(CO)CO)c2cc(OC)c(OC)c(OC)c2)cc1O																					tubulin polymerization inhibition call (active/not active) (Ovis aries [38]): inactive; inhibition (Ovis aries [39]): Active
COc1cc(C(=C(COC(C)=O)COC(C)=O)c2cc(OC)c(OC)c(OC)c2)cc(OC)c1OC	5	69	22	10	53	23	44	17	4	44	15	12	36	0	26	0	11	0	29	0	tubulin polymerization inhibition call (active/not active) (Ovis aries [38]): inactive; inhibition of growth at 1 µM [27]: 0%; inhibition of growth at 10 µM (HL-60 [29]): 39%; inhibition of growth at 10 µM (OVCAR-8 [32]): 24%; inhibition of growth at 1 µM (PC-3 [33]): 7%; inhibition of growth at 1 µM (HCT-15 [34]): 19%; inhibition of growth at 1 µM (OVCAR-8 [35]): 0%; inhibition of growth at 1 µM (SK-OV-3 [36]): 8%; inhibition of growth at 10 µM (HCT-15 [37]): 48%
